Test results as given in ChEMBL document CHEMBL4316599, “Synthesis, in vitro and in vivo biological evaluation of substituted 3-(5-imidazo[2,1-b]thiazolylmethylene)-2-indolinones as new potent anticancer agents” (Eur J Med Chem, 2019).
Activity calls are given as the source filed them. The rule behind the calls is not given here.

Legend:
HT-29 [1] = assay: Cell cycle arrest in human HT-29 cells assessed as accumulation of cells at G2/M phase after 24 hrs by propidium iodide staining-based flow cytometric analysis; assay type: functional
How it was run: (§1)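 Cells exposed to a range of concentrations for 24 h (HeLa at 5×10^5 cells), then fixed in ice-cold 70% ethanol. Lysis buffer with RNase A and 0.1% Triton X-100 was applied before PI staining. DNA content was read by flow cytometry and G1/S/G2/M fractions taken from DNA histograms. Mean ± SEM of two independent experiments.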

HeLa [2] = assay: Cell cycle arrest in human HeLa cells assessed as decrease in p-cdc25c expression at 50 to 250 nM after 24 hrs by Western blot analysis; assay type: functional, cell-based
How it was run: (§2)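 HeLa cells treated 24 h, washed in ice-cold PBS and lysed on ice 30 min. Lysates were spun at 15000 x g, 4 °C. 10 µg protein run on SDS-PAGE and blotted to PVDF. Blots were blocked in 5% BSA overnight at 4 °C and probed 2 h at room temperature. Detection by HRP-secondary and ECL, with bands normalized to β-actin as fold of untreated. Three independent experiments, one-way ANOVA/Dunnett.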

A549 = assay: Induction of apoptosis in human A549 cells at 25 nM after 24 to 48 hrs by Annexin V-FITC/propidium iodide staining-based flow cytometric analysis; assay type: functional, cell-based
How it was run: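 A549 cells treated 24 or 48 h at 12.5–100 nM, then double-stained with annexin-V-FITC and PI. Phosphatidylserine exposure was read by flow cytometry. Mean ± SEM of three independent experiments.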

HeLa [3] = assay: Induction of apoptosis in human HeLa cells at 250 nM after 24 to 48 hrs by Annexin V-FITC/propidium iodide staining-based flow cytometric analysis; assay type: functional, cell-based
How it was run: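 HeLa cells exposed 24 or 48 h to 250, 500 or 1000 nM; annexin-V-FITC plus PI double staining for surface phosphatidylserine and DNA, measured by flow cytometry. Mean ± SEM of three independent experiments.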

HeLa [4] = assay: Induction of ROS generation in human HeLa cells at 250 nM after 12 to 24 hrs by H2-DCFDA staining-based assay; assay type: functional, cell-based
How it was run: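 HeLa cells treated 6, 12, 24 or 48 h, then loaded with H2-DCFDA and analysed by flow cytometry for ROS. Mean ± SEM of three independent experiments, compared against control.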

[5] = Cytotoxicity against human COLON cells after 48 hrs by SRB assay; assay type: functional
How it was run: (§3)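 NCI-60 screen: single-dose pass at 10^-5 M, then a five-concentration assay from 10^-9 to 10^-4 M (highest 100 μM). Exposure was 48 h under standard NCI protocols. GI50, TGI and LC50 were derived per cell line and averaged by subpanel. Repeated tests are the mean of two experiments.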

B16-BL6 [6] = assay: Antitumor activity mouse B16-BL6 cells implanted in C57BL/6 mouse assessed tumor growth inhibition at 7.5 mg/kg, ip dosed every other day for 18 days relative to control; assay type: functional; settings: 432 h, read-out: TGI
How it was run: (§4)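 Syngeneic allograft: C57BL/6 mice, six weeks old, given 2.5×10^5 BL6-B16 or E0771 cells subcutaneously in the dorsolateral flank in PBS. Dosing began at about 100 mm³. Test compound or reference was given intraperitoneally every other day in 50 μL DMSO, with DMSO vehicle controls. Tumor volume was compared with the vehicle group, 5 animals per group, mean ± SEM, by 2-way ANOVA with Bonferroni correction.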

K562 [7] = assay: Cell cycle arrest in human K562 cells assessed as mitotic index at 5 times IC50 by Giemsa staining-based assay (reference value: 3%); assay type: functional
HeLa [8] = assay: Cell cycle arrest in human HeLa cells assessed as reduction in accumulation of cells at G1 phase up to 1000 nM after 24 hrs by propidium iodide staining-based flow cytometric analysis; assay type: functional; how it was run: as §1
HeLa [9] = assay: Cell cycle arrest in human HeLa cells assessed as reduction in accumulation of cells at S phase up to 1000 nM after 24 hrs by propidium iodide staining-based flow cytometric analysis; assay type: functional; how it was run: as §1
HeLa [10] = assay: Induction of apoptosis in human HeLa cells assessed as decrease in Mcl-1 levels at 50 to 250 nM after 24 hrs by Western blot analysis; assay type: functional, cell-based; how it was run: as §2
Prostatic carcinoma cell = assay: Cytotoxicity against human prostate cancer cells after 48 hrs by SRB assay; assay type: functional; how it was run: as §3
Renal cancer cell line = assay: Cytotoxicity against human renal cancer cells after 48 hrs by SRB assay; assay type: functional; how it was run: as §3
HeLa [11] = assay: Induction of apoptosis in human HeLa cells assessed as increase in cleaved PARP levels at 50 nM after 24 hrs by Western blot analysis; assay type: functional, cell-based; how it was run: as §2
B16-BL6 [12] = assay: Antitumor activity mouse B16-BL6 cells implanted in C57BL/6 mouse assessed tumor growth inhibition at 15 mg/kg, ip dosed every other day for 18 days relative to control; assay type: functional; settings: 432 h, read-out: TGI; how it was run: as §4
HeLa [13] = assay: Cell cycle arrest in human HeLa cells assessed as decrease in cdc2 phosphorylation at 50 to 250 nM after 24 hrs by Western blot analysis; assay type: functional, cell-based; how it was run: as §2
CNS carcinoma cell = assay: Cytotoxicity against human CNS cancer cells after 48 hrs by SRB assay; assay type: functional; how it was run: as §3
B16-BL6 [14] = assay: Growth inhibition of mouse B16-BL6 cells after 72 hrs by MTT assay; assay type: functional; settings: B16-BL6, 72 h
How it was run: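 Murine BL6-B16 melanoma and EO771 breast tumor cells were exposed to compound for 72 h. GI50 is reported ± error.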

[15] = Cytotoxicity against human PBL after 72 hrs by MTT assay; assay type: cell-based; settings: peripheral blood lymphocytes (PBL)
How it was run: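 Lymphocytes from healthy donors were isolated on a Lymphoprep gradient and held overnight in RPMI-1640 with 10% FBS. Non-adherent cells were set at 5×10^5 cells/mL, either resting or stimulated with 2.5 μg/mL PHA. Cells were exposed to a range of compound concentrations for 72 h and viability read by MTT. GI50 is the mean ± SEM of three separate experiments.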

K562 [16] = assay: Cytotoxicity against human K562 cells after 16 hrs by SRB assay; settings: K562, 16 h
NSCLC = assay: Cytotoxicity against human NSCLC cells after 48 hrs by SRB assay; assay type: functional; how it was run: as §3
Ovarian carcinoma cell = assay: Cytotoxicity against human ovarian cancer cells after 48 hrs by SRB assay; assay type: functional; how it was run: as §3
HT-29 [17] = assay: Cell cycle arrest in human HT-29 cells assessed as reduction in accumulation of cells at G1 phase up to 1000 nM after 24 hrs by propidium iodide staining-based flow cytometric analysis; assay type: functional; how it was run: as §1
E0771 = assay: Antitumor activity mouse E0771 cells implanted in C57BL/6 mouse assessed tumor growth inhibition at 15 mg/kg, ip dosed every other day for 20 days relative to control; assay type: functional; settings: 480 h, read-out: TGI; how it was run: as §4
[18] = read-out: LC50 (the source's name)

Question: For `O=C1Nc2c(ccc3ccccc23)C1=Cc1c(-c2ccncc2)nc2sccn12`, which Activity (HT-29 [1]) is on record?
Answer: Dose-dependent effect

Question: And the Activity (HeLa [2])?
Answer: Active

Question: What about the Activity (A549) of the same compound?
Answer: Active

Question: What about the Activity (HeLa [3]) of the same compound?
Answer: Active

Question: What about the Activity (HeLa [4]) of the same compound?
Answer: Active

Question: What about the GI50 [5] of the same compound?
Answer: 0.03 µM

Question: And the TGI [5]?
Answer: 39.9 µM

Question: What about the CC50 [5, 18] of the same compound?
Answer: 77 µM

Question: And the inhibition in vivo at 7.5 mg/kg (B16-BL6 [6])?
Answer: 18%

Question: And the Activity (K562 [7])?
Answer: 35%

Question: And the Activity (HeLa [8])?
Answer: Active

Question: And the Activity (HeLa [9])?
Answer: Active

Question: And the Activity (HeLa [10])?
Answer: Active

Question: What about the GI50 (Prostatic carcinoma cell) of the same compound?
Answer: 0.02 µM

Question: And the TGI (Prostatic carcinoma cell)?
Answer: 55.9 µM

Question: And the CC50 (Prostatic carcinoma cell; [18])?
Answer: 80.1 µM

Question: What about the GI50 (Renal cancer cell line) of the same compound?
Answer: 11.8 µM

Question: What about the TGI (Renal cancer cell line) of the same compound?
Answer: 70.1 µM

Question: And the Activity (HeLa [11])?
Answer: Active

Question: And the inhibition in vivo at 15 mg/kg (B16-BL6 [12])?
Answer: 29.4%

Question: And the Activity (HeLa [13])?
Answer: Active

Question: What about the GI50 (CNS carcinoma cell) of the same compound?
Answer: 0.04 µM

Question: And the TGI (CNS carcinoma cell)?
Answer: 79.8 µM

Question: And the CC50 (CNS carcinoma cell; [18])?
Answer: 94.3 µM

Question: What about the GI50 (B16-BL6 [14]) of the same compound?
Answer: 0.305 µM

Question: And the GI50 at 72 h [15]?
Answer: 4.5 µM

Question: What about the IC50 (K562 [16]) of the same compound?
Answer: 0.03 µM

Question: And the GI50 (NSCLC)?
Answer: 11.1 µM

Question: What about the LC50 (NSCLC) of the same compound?
Answer: 97.9 µM

Question: What about the TGI (NSCLC) of the same compound?
Answer: 79.9 µM

Question: What about the GI50 (Ovarian carcinoma cell) of the same compound?
Answer: 0.05 µM

Question: And the LC50 (50% lethal concentration) (Ovarian carcinoma cell)?
Answer: 80 µM

Question: And the TGI (Ovarian carcinoma cell)?
Answer: 73.8 µM

Question: What about the Activity (HT-29 [17]) of the same compound?
Answer: Active

Question: And the inhibition in vivo at 15 mg/kg (E0771)?
Answer: 56.8%
